Calls of active or inactive are those of the source. The rule behind the calls is not given here.
Tests used:
[1] = system: Respiratory syncytial virus; assay: Antiviral activity against RSV infected in human cervix carcinoma cells assessed as inhibition of virus-induced cytopathic effect at 0.32 to 100 uM; assay type: functional, organism-based
Outline: (§1)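 Confluent cell cultures were infected with 100 CCID50 of virus in the presence of test compound at 100, 40, 8, 1.6 and 0.32 μM. Cytopathic effect was scored once it was complete in untreated infected controls.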

[2] = system: Coxsackievirus B4; assay: Antiviral activity against Coxsackievirus B4 infected in human cervix carcinoma cells assessed as inhibition of virus-induced cytopathic effect at 0.32 to 100 uM; assay type: functional, organism-based; outline: as §1
[3] = system: L1210; assay: Cytostatic activity against mouse L1210 cells after 2 days by coulter counter analysis; assay type: functional, cell-based; details: L1210, 48 h
Outline: (§2)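 300,000–500,000 cells/ml mixed 1:1 with compound dilutions and incubated at 37 °C for 2 days (L1210) or 3 days (CEM, HeLa). Cell number counted with a Coulter counter; HeLa trypsinized before counting.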

[4] = system: CCRF-CEM; assay: Cytostatic activity against human CEM cells after 3 days by coulter counter analysis; assay type: functional, cell-based; details: 72 h; outline: as §2
[5] = system: HeLa; assay: Cytostatic activity against human HeLa cells after 3 days by coulter counter analysis; assay type: functional, cell-based; details: 72 h; outline: as §2
[6] = system: HCT-116; assay: Cytostatic activity against human HCT116 cells after 72 hrs by MTT assay; assay type: functional, cell-based; details: HCT-116, 72 h
Outline: (§3)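 Monolayers in DMEM with 10% FBS, 2 mM L-glutamine and penicillin/streptomycin, 37 °C, 5% CO2. Seeded at 1–3 × 10^4 cells/ml, then compound added in tenfold dilutions (10⁻⁸–10⁻⁴ M) for 72 h. MTT read at 570 nm; percent growth taken against time-zero and untreated controls. IC50 by linear regression; quadruplicate, at least two experiments.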

[7] = system: MCF7; assay: Cytostatic activity against human MCF7 cells after 72 hrs by MTT assay; assay type: functional, cell-based; details: MCF7, 72 h; outline: as §3
[8] = system: NCI-H460; assay: Cytostatic activity against human NCI-H460 cells after 72 hrs by MTT assay; assay type: functional, cell-based; details: NCI-H460, 72 h; outline: as §3
[9] = system: HaCaT; assay: Cytostatic activity against human HaCaT cells after 72 hrs by MTT assay; assay type: ADME, cell-based; outline: as §3
[10] = system: Human alphaherpesvirus 1; assay: Antiviral activity against HSV1 KOS infected in human lung fibroblast assessed as inhibition of virus-induced cytopathic effect at 0.32 to 100 uM; assay type: functional, organism-based; outline: as §1
[11] = system: Human alphaherpesvirus 2; assay: Antiviral activity against HSV2 G infected in human lung fibroblast assessed as inhibition of virus-induced cytopathic effect at 0.32 to 100 uM; assay type: functional, organism-based; details: strain G; outline: as §1
[12] = system: Vaccinia virus; assay: Antiviral activity against Vaccinia virus infected in human lung fibroblast assessed as inhibition of virus-induced cytopathic effect at 0.32 to 100 uM; assay type: functional, organism-based; details: Orthopoxvirus vaccinia
[13] = system: Vesicular stomatitis virus; assay: Antiviral activity against VSV infected in human lung fibroblast assessed as inhibition of virus-induced cytopathic effect at 0.32 to 100 uM; assay type: functional, organism-based
[14] = system: Human respirovirus 3; assay: Antiviral activity against Parainfluenza virus 3 infected in african green monkey Vero cells assessed as inhibition of virus-induced cytopathic effect at 0.32 to 100 uM; assay type: functional, organism-based; outline: as §1
[15] = system: Mammalian orthoreovirus 1; assay: Antiviral activity against Reovirus-1 infected in african green monkey Vero cells assessed as inhibition of virus-induced cytopathic effect at 0.32 to 100 uM; assay type: functional, organism-based; outline: as §1
[16] = system: Sindbis virus; assay: Antiviral activity against Sindbis virus infected in african green monkey Vero cells assessed as inhibition of virus-induced cytopathic effect at 0.32 to 100 uM; assay type: functional, organism-based; outline: as §1
[17] = system: Coxsackievirus B4; assay: Antiviral activity against Coxsackievirus B4 infected in african green monkey Vero cells assessed as inhibition of virus-induced cytopathic effect at 0.32 to 100 uM; assay type: functional, organism-based; outline: as §1
[18] = system: Punta Toro virus; assay: Antiviral activity against Punta Toro virus infected in african green monkey Vero cells assessed as inhibition of virus-induced cytopathic effect at 0.32 to 100 uM; assay type: functional, organism-based; outline: as §1
[19] = system: Vesicular stomatitis virus; assay: Antiviral activity against Vesicular stomatitis virus infected in human cervix carcinoma cells assessed as inhibition of virus-induced cytopathic effect at 0.32 to 100 uM; assay type: functional, organism-based
Outline: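 Confluent human cervix carcinoma (HeLa) cultures received 100 CCID50 of VSV together with the compound at 100, 40, 8, 1.6 or 0.32 μM. Cytopathicity was read at the point of full CPE in infected, untreated control wells.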

[20] = system: Felid alphaherpesvirus 1; assay: Antiviral activity against Feline herpesvirus infected in feline CRFK cells assessed as inhibition of virus-induced cytopathic effect at 0.32 to 100 uM; assay type: functional, organism-based; outline: as §1
[21] = system: Feline coronavirus; assay: Antiviral activity against Feline coronavirus infected in feline CRFK cells assessed as inhibition of virus-induced cytopathic effect at 0.32 to 100 uM; assay type: functional, organism-based; outline: as §1
[22] = system: Influenza A virus; assay: Antiviral activity against Influenza A virus H1N1 infected in MDCK cells assessed as inhibition of virus-induced cytopathic effect at 0.32 to 100 uM; assay type: functional, organism-based
Outline: (§4)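 Confluent MDCK monolayers were infected in the presence of the compound at 100, 40, 8, 1.6 and 0.32 μM. Viral cytopathicity was scored once it was complete in untreated infected control cultures.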

[23] = system: Influenza A virus; assay: Antiviral activity against Influenza A virus H3N2 infected in MDCK cells assessed as inhibition of virus-induced cytopathic effect at 0.32 to 100 uM; assay type: functional, organism-based; outline: as §4
[24] = system: Influenza B virus; assay: Antiviral activity against Influenza B virus infected in MDCK cells assessed as inhibition of virus-induced cytopathic effect at 0.32 to 100 uM; assay type: functional, organism-based; outline: as §4
[25] = system: Human immunodeficiency virus 1; assay: Antiviral activity against HIV1 3B infected in human CEM cells assessed as inhibition of virus-induced CEM giant cell formation at 0.32 to 100 uM after 4 days; assay type: functional, organism-based; details: CCRF-CEM
Outline: (§5)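 CEM cells (~3 × 10^5 cells/cm³) exposed to 100 CCID50/ml of virus and seeded into wells holding compound dilutions. Incubated 4 days at 37 °C, then giant cell formation examined microscopically.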

[26] = system: Human immunodeficiency virus 2; assay: Antiviral activity against HIV2 ROD infected in human CEM cells assessed as inhibition of virus-induced CEM giant cell formation at 0.32 to 100 uM after 4 days; assay type: functional, organism-based; details: ISOLATE ROD, CCRF-CEM; outline: as §5
[27] = system: Radical scavenging activity; assay: Antioxidant activity assessed as DPPH free radical scavenging activity at 100 uM after 20 mins by spectrophotometric analysis; assay type: functional
Outline: (§6)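 0.05 mM DPPH in absolute ethanol mixed with an equal volume of compound in DMSO (final 100 μM). Shaken and left 20 or 60 min, then absorbance read at 517 nm and percent activity calculated. Three replicates, averaged.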

[28] = system: Radical scavenging activity; assay: Antioxidant activity assessed as DPPH free radical scavenging activity at 100 uM after 60 mins by spectrophotometric analysis; assay type: functional; outline: as §6
[29] = Antioxidant activity assessed as inhibition of AAPH-induced linoleic acid lipid peroxidation by measuring conjugated diene hydroperoxide level; assay type: functional; parameters: concentration or dose not given beside the values; details: dose or concentration not given here
Outline: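 Linoleic acid sodium salt (10 μL of 16 mM) in 0.05 M phosphate buffer pH 7.4 at 37 °C. Oxidation started under air with 50 μL of 40 mM AAPH. Conjugated diene hydroperoxide formation followed as absorbance rise at 234 nm; control contains the same DMSO level. At least triplicate.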

[30] = system: Glycine max; assay: Inhibition of soybean LOX assessed as conversion of sodium linoleate to 13- hydroperoxylinoleic acid at 100 uM
[31] = Inhibition of soybean LOX assessed as conversion of sodium linoleate to 13- hydroperoxylinoleic acid; parameters: species or system Glycine max
[32] = system: L1210; assay: Selectivity ratio of IC50 for human HaCaT cells to IC50 for mouse L1210 cells
[33] = system: HaCaT; assay: Selectivity ratio of IC50 for human HaCaT cells to IC50 for human CEM cells
[34] = system: HeLa; assay: Selectivity ratio of IC50 for human HaCaT cells to IC50 for human HeLa cells
[35] = system: HaCaT; assay: Selectivity ratio of IC50 for human HaCaT cells to IC50 for human HCT116 cells
[36] = system: NCI-H460; assay: Selectivity ratio of IC50 for human HaCaT cells to IC50 for human NCI-H460 cells
[37] = system: MCF7; assay: Selectivity ratio of IC50 for human HaCaT cells to IC50 for human MCF7 cells

SMILES	inhibition [1]	inhibition [2]	IC50 [3]	IC50 [4]	IC50 [6]	IC50 [7]	IC50 [8]	IC50 [9]	inhibition [10]	inhibition [11]	inhibition [12]	inhibition [13]	inhibition [14]	inhibition [15]	inhibition [16]	inhibition [17]	inhibition [18]	inhibition [19]	inhibition [20]	inhibition [21]	further results
CC(C(=O)NNC(=O)NC(c1ccccc1)c1ccccc1)c1cccc(Oc2ccccc2)c1 (centres undefined)	inactive	inactive	15 µM	11 µM	5 µM	7 µM	3 µM	10 µM	inactive	inactive	inactive	inactive	inactive	inactive	inactive	inactive	inactive	inactive	inactive	inactive	IC50 [5]: 5.7 µM; inhibition [22]: inactive; inhibition [23]: inactive; inhibition [24]: inactive; inhibition [25]: inactive; inhibition [26]: inactive; Activity [27]: 2%; Activity [28]: 4%; inhibition [29]: 99%; inhibition [30]: 81%; IC50 [31]: 60 µM; Ratio IC50 [32]: 2; Ratio IC50 [33]: 2; Ratio IC50 [34]: 2; Ratio IC50 [35]: 2; Ratio IC50 [36]: 2; Ratio IC50 [37]: 2
CC(C(=O)NNC(=O)NC(c1ccccc1)c1ccccc1)c1cccc(Cc2ccccc2)c1 (centres undefined)	inactive	inactive	19 µM	15 µM	8 µM	5 µM	4 µM	11 µM	inactive	inactive	inactive	inactive	inactive	inactive	inactive	inactive	inactive	inactive	inactive	inactive	IC50 [5]: 5 µM; inhibition [22]: inactive; inhibition [23]: inactive; inhibition [24]: inactive; inhibition [25]: inactive; inhibition [26]: inactive; Activity [27]: 4%; Activity [28]: 9%; inhibition [29]: 88%; inhibition [30]: 96%; IC50 [31]: 51.5 µM; Ratio IC50 [32]: 2; Ratio IC50 [33]: 2; Ratio IC50 [34]: 2; Ratio IC50 [35]: 2; Ratio IC50 [36]: 2; Ratio IC50 [37]: 2
CC(C(=O)NNC(=O)NCCc1ccccc1)c1cccc(Cc2ccccc2)c1 (centres undefined)	inactive	inactive	31 µM	29 µM	20 µM	15 µM	22 µM	16 µM	inactive	inactive	inactive	inactive	inactive	inactive	inactive	inactive	inactive	inactive	inactive	inactive	IC50 [5]: 58 µM; inhibition [22]: inactive; inhibition [23]: inactive; inhibition [24]: inactive; inhibition [25]: inactive; inhibition [26]: inactive; Activity [27]: 8%; Activity [28]: 15%; inhibition [29]: 71%; inhibition [30]: 17%
CC(C(=O)NNC(=O)NC1CCCC1)c1cccc(Oc2ccccc2)c1 (centres undefined)	inactive	inactive	55 µM	73 µM	36 µM	20 µM	33 µM	18 µM	inactive	inactive	inactive	inactive	inactive	inactive	inactive	inactive	inactive	inactive	inactive	inactive	IC50 [5]: 39 µM; inhibition [22]: inactive; inhibition [23]: inactive; inhibition [24]: inactive; inhibition [25]: inactive; inhibition [26]: inactive; Activity [27]: 16%; Activity [28]: 19%; inhibition [29]: 21%; inhibition [30]: inactive
CC(C(=O)NNC(=O)NCc1ccccc1)c1cccc(Oc2ccccc2)c1 (centres undefined)	inactive	inactive	63 µM	72 µM	27 µM	17 µM	19 µM	46 µM	inactive	inactive	inactive	inactive	inactive	inactive	inactive	inactive	inactive	inactive	inactive	inactive	inhibition [22]: inactive; inhibition [23]: inactive; inhibition [24]: inactive; inhibition [25]: inactive; inhibition [26]: inactive; Activity [27]: 22%; Activity [28]: 24%; inhibition [29]: 11%; inhibition [30]: 68%; IC50 [31]: 75 µM
